Laboratory results from ChEMBL document CHEMBL3421607, “Design, synthesis and antibacterial activity of cinnamaldehyde derivatives as inhibitors of the bacterial cell division protein FtsZ” (Eur J Med Chem, 2015).
Converted amounts (≈) assume the structure as drawn.

Key:
[1] = test system: Escherichia coli; assay: Antibacterial activity against Escherichia coli; format: functional
Procedure, shortened: (§1)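 NCCLS tube-dilution MIC using B. subtilis ATCC9372 and E. coli ATCC25922. Strains were grown on Mueller Hinton agar at 37°C for 24 h. […] Tubes were incubated at 37°C for 24 h, and the MIC was read as the last tube without turbidity.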

[2] = test system: Bacillus subtilis; assay: Antibacterial activity against Bacillus subtilis; format: functional; procedure, shortened: as §1
[3] = test system: Bacillus subtilis; assay: microbe, parasite or virus in culture; format: functional; conditions: ATCC 9372, 24 h
[4] = test system: Escherichia coli; assay: microbe, parasite or virus in culture; format: functional; conditions: ATCC 25922, 24 h
[5] = test system: Pseudomonas aeruginosa; assay: microbe, parasite or virus in culture; format: functional; conditions: ATCC 27853, 24 h
[6] = test system: Staphylococcus aureus; assay: microbe, parasite or virus in culture; format: functional; conditions: ATCC 25923, 24 h
[7] = test system: Staphylococcus aureus; assay: microbe, parasite or virus in culture; format: functional; conditions: ATCC 29213, 24 h
[8] = test system: Staphylococcus aureus; assay: Antibacterial activity against penicillin-resistant Staphylococcus aureus clinical isolates after 24 hrs by broth microdilution method; format: functional
[9] = test system: Staphylococcus epidermidis; assay: Antibacterial activity against penicillin-resistant Staphylococcus epidermidis clinical isolates after 24 hrs by broth microdilution method; format: functional
[10] = test system: Streptococcus pyogenes; assay: Antibacterial activity against penicillin-susceptible Streptococcus pyogenes clinical isolates after 24 hrs by broth microdilution method; format: functional
[11] = test system: Streptococcus pyogenes; assay: Antibacterial activity against penicillin-resistant Streptococcus pyogenes clinical isolates after 24 hrs by broth microdilution method; format: functional
[12] = test system: Bacillus subtilis; assay: microbe, parasite or virus in culture; format: functional; conditions: ATCC 9372, 5 h
[13] = test system: Escherichia coli; assay: microbe, parasite or virus in culture; format: functional; conditions: ATCC 25922, 5 h
[14] = test system: Pseudomonas aeruginosa; assay: microbe, parasite or virus in culture; format: functional; conditions: ATCC 27853, 5 h
[15] = test system: Staphylococcus aureus; assay: microbe, parasite or virus in culture; format: functional; conditions: ATCC 25923, 5 h
[16] = target: T1, Cell division protein FtsZ (Escherichia coli K-12) (UniProt P0A9A6); assay: Inhibition of Escherichia coli ATCC 25922 recombinant N-His6-tagged FtsZ polymerization expressed in Escherichia coli BL21(DE3) by light scattering assay
T1 sequence (whole entry): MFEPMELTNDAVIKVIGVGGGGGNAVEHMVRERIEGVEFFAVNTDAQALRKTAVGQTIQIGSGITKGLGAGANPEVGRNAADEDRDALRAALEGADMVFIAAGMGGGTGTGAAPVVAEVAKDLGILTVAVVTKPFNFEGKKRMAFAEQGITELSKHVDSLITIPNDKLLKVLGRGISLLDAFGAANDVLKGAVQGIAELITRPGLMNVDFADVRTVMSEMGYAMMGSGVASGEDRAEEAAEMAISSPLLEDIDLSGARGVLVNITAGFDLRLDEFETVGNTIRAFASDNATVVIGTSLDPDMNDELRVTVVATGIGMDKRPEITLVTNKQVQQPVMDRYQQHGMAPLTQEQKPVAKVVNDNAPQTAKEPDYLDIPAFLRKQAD
Procedure, shortened: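 E. coli FtsZ (N-His6, expressed in BL21(DE3), Ni-affinity purified) at 12 µM in 50 mM MES, 5 mM MgCl2, 50 mM KCl, pH 6.5 with compound at various concentrations, 2% DMSO, 30°C. Right-angle light scattering at 400 nm (excitation and emission). 120 s baseline, then polymerization started with 2 mM GTP and followed for 2000 s.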

[17] = target: T1, Cell division protein FtsZ (Escherichia coli K-12); assay: (§2) Inhibition of Escherichia coli ATCC 25922 recombinant N-His6-tagged FtsZ polymerization expressed in Escherichia coli BL21(DE3) incubated for 15 mins prior to GTP addition measured after 390 mins by malachite green staining-based GTPase assay; conditions: in the assay text read “30 mins” for “390 mins”
Procedure, shortened: (§3)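 Purified N-His6 E. coli FtsZ (10 µM) in 50 mM MES, 5 mM MgCl2, 50 mM KCl, pH 6.5 with compound at varying concentrations (2% DMSO), preincubated 15 min at room temperature. 50 μM GTP then added for 30 min at 37°C. Released phosphate measured by Malachite Green reagent (20% v/v) at A620, background-subtracted and read against a phosphate standard curve.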

[18] = test system: Staphylococcus aureus; assay: Ratio of cinnamic acid MIC to compound MIC for penicillin-susceptible Staphylococcus aureus ATCC 25923; format: functional
[19] = test system: Staphylococcus aureus; assay: Ratio of curcumin MIC to compound MIC for penicillin-susceptible Staphylococcus aureus ATCC 25923; format: functional
[20] = test system: Staphylococcus aureus; assay: Ratio of ciprofloxacin MIC to compound MIC for penicillin-susceptible Staphylococcus aureus ATCC 25923; format: functional
[21] = test system: Staphylococcus epidermidis; assay: Ratio of cinnamic acid MIC to compound MIC for Staphylococcus epidermidis; format: functional
[22] = test system: Staphylococcus epidermidis; assay: Ratio of curcumin MIC to compound MIC for Staphylococcus epidermidis; format: functional
[23] = test system: Staphylococcus epidermidis; assay: Ratio of ciprofloxacin MIC to compound MIC for Staphylococcus epidermidis; format: functional
[24] = target: T2, Cell division protein FtsZ (Escherichia coli K-12, UniProt P0A9A6); assay: as §2; conditions: in the assay text read “30 mins” for “390 mins”; procedure, shortened: as §3
T2 sequence (P0A9A6 whole entry): T1 sequence (whole entry)

SMILES | MIC [3] | MIC [4] | MIC [5] | MIC [6] | MIC [7] | MIC [8] | MIC [9] | MIC [10] | MIC [11] | MIC [12] | MIC [13] | MIC [14] | MIC [15] | further results
O=C/C=C/c1ccccc1 | – | – | – | – | – | – | – | – | – | – | – | – | – | MIC [1]: 1000 µg/mL (≈ 7570 µM); MIC [2]: 500 µg/mL (≈ 3780 µM)
Cc1nc2ccccc2n1C(=O)/C=C/c1ccc(F)cc1 | 128 µg/mL (≈ 457 µM) | 128 µg/mL (≈ 457 µM) | 128 µg/mL (≈ 457 µM) | 16 µg/mL (≈ 57.1 µM) | > 128 µg/mL | 64 µg/mL (≈ 228 µM) | 16 µg/mL (≈ 57.1 µM) | 128 µg/mL (≈ 457 µM) | 64 µg/mL (≈ 228 µM) | > 128 µg/mL | > 128 µg/mL | > 128 µg/mL | 0.5 µg/mL (≈ 1.78 µM) | inhibition [16]: Dose-dependent effect; inhibition [17]: Dose-dependent effect
CCN(CC)C(=O)/C=C/c1ccc(Cl)cc1Cl | > 128 µg/mL | > 128 µg/mL | 128 µg/mL (≈ 470 µM) | > 128 µg/mL | 128 µg/mL (≈ 470 µM) | > 128 µg/mL | 32 µg/mL (≈ 118 µM) | 128 µg/mL (≈ 470 µM) | 128 µg/mL (≈ 470 µM) | > 128 µg/mL | > 128 µg/mL | > 128 µg/mL | 128 µg/mL (≈ 470 µM) | –
Cc1nc2ccccc2n1C(=O)/C=C/c1ccccc1 | 128 µg/mL (≈ 488 µM) | 128 µg/mL (≈ 488 µM) | 128 µg/mL (≈ 488 µM) | 4 µg/mL (≈ 15.2 µM) | > 128 µg/mL | 64 µg/mL (≈ 244 µM) | 32 µg/mL (≈ 122 µM) | 128 µg/mL (≈ 488 µM) | 128 µg/mL (≈ 488 µM) | > 128 µg/mL | > 128 µg/mL | > 128 µg/mL | 0.25 µg/mL (≈ 0.953 µM) | Ratio [18]: >512; Ratio [19]: >512; Ratio [20]: >512
CCCCNC(=O)/C=C/c1ccc(Cl)cc1Cl [N-BUTYL-3-(2,4-DICHLOROPHENYL)ACRYLAMIDE] | > 128 µg/mL | > 128 µg/mL | 128 µg/mL (≈ 470 µM) | > 128 µg/mL | > 128 µg/mL | > 128 µg/mL | > 128 µg/mL | 64 µg/mL (≈ 235 µM) | 128 µg/mL (≈ 470 µM) | > 128 µg/mL | > 128 µg/mL | > 128 µg/mL | > 128 µg/mL | –
Cc1nc2ccccc2n1C(=O)/C=C/c1ccc(Cl)cc1 | 128 µg/mL (≈ 431 µM) | 128 µg/mL (≈ 431 µM) | 128 µg/mL (≈ 431 µM) | 8 µg/mL (≈ 27 µM) | > 128 µg/mL | 64 µg/mL (≈ 216 µM) | 16 µg/mL (≈ 53.9 µM) | 32 µg/mL (≈ 108 µM) | 8 µg/mL (≈ 27 µM) | > 128 µg/mL | > 128 µg/mL | > 128 µg/mL | 0.5 µg/mL (≈ 1.68 µM) | inhibition [16]: Dose-dependent effect; inhibition [17]: Dose-dependent effect
COc1cc(/C=C/C(=O)n2c(C)nc3ccccc32)cc(OC)c1OC | > 128 µg/mL | 128 µg/mL (≈ 363 µM) | > 128 µg/mL | > 128 µg/mL | > 128 µg/mL | > 128 µg/mL | 128 µg/mL (≈ 363 µM) | 128 µg/mL (≈ 363 µM) | 128 µg/mL (≈ 363 µM) | > 128 µg/mL | > 128 µg/mL | > 128 µg/mL | 64 µg/mL (≈ 182 µM) | –
Cc1nc2ccccc2n1C(=O)/C=C/c1ccc(Cl)cc1Cl | 128 µg/mL (≈ 386 µM) | 128 µg/mL (≈ 386 µM) | 128 µg/mL (≈ 386 µM) | 4 µg/mL (≈ 12.1 µM) | > 128 µg/mL | 16 µg/mL (≈ 48.3 µM) | 4 µg/mL (≈ 12.1 µM) | > 128 µg/mL | 64 µg/mL (≈ 193 µM) | > 128 µg/mL | > 128 µg/mL | > 128 µg/mL | 1 µg/mL (≈ 3.02 µM) | Ratio [21]: >32; Ratio [22]: >32; Ratio [23]: >32; inhibition [16]: Dose-dependent effect; inhibition [17]: Dose-dependent effect; IC50 [24]: 90.6 µM
COc1ccccc1/C=C/C(=O)n1c(C)nc2ccccc21 | 128 µg/mL (≈ 438 µM) | 128 µg/mL (≈ 438 µM) | 128 µg/mL (≈ 438 µM) | 64 µg/mL (≈ 219 µM) | 128 µg/mL (≈ 438 µM) | 64 µg/mL (≈ 219 µM) | 16 µg/mL (≈ 54.7 µM) | 128 µg/mL (≈ 438 µM) | > 128 µg/mL | > 128 µg/mL | 128 µg/mL (≈ 438 µM) | 128 µg/mL (≈ 438 µM) | > 128 µg/mL | –
CCCCCCNC(=O)/C=C/c1ccc(Cl)cc1Cl | > 128 µg/mL | > 128 µg/mL | > 128 µg/mL | > 128 µg/mL | > 128 µg/mL | > 128 µg/mL | > 128 µg/mL | 128 µg/mL (≈ 426 µM) | > 128 µg/mL | 128 µg/mL (≈ 426 µM) | > 128 µg/mL | > 128 µg/mL | > 128 µg/mL | –
Cc1nc2ccccc2n1C(=O)/C=C/c1ccc([N+](=O)[O-])cc1 | 128 µg/mL (≈ 417 µM) | 128 µg/mL (≈ 417 µM) | 128 µg/mL (≈ 417 µM) | 16 µg/mL (≈ 52.1 µM) | > 128 µg/mL | 128 µg/mL (≈ 417 µM) | 128 µg/mL (≈ 417 µM) | 64 µg/mL (≈ 208 µM) | 16 µg/mL (≈ 52.1 µM) | > 128 µg/mL | > 128 µg/mL | > 128 µg/mL | 0.5 µg/mL (≈ 1.63 µM) | –
Cc1nc2ccccc2n1C(=O)/C=C/c1ccccc1Cl | 128 µg/mL (≈ 431 µM) | 128 µg/mL (≈ 431 µM) | 128 µg/mL (≈ 431 µM) | 32 µg/mL (≈ 108 µM) | 128 µg/mL (≈ 431 µM) | 64 µg/mL (≈ 216 µM) | 4 µg/mL (≈ 13.5 µM) | > 128 µg/mL | – | > 128 µg/mL | 128 µg/mL (≈ 431 µM) | 128 µg/mL (≈ 431 µM) | 16 µg/mL (≈ 53.9 µM) | Ratio [21]: >32; Ratio [22]: >32; Ratio [23]: >32
COc1ccc(NC(=O)/C=C/c2ccc(Cl)cc2Cl)cc1 | > 128 µg/mL | > 128 µg/mL | > 128 µg/mL | > 128 µg/mL | > 128 µg/mL | > 128 µg/mL | > 128 µg/mL | 128 µg/mL (≈ 397 µM) | 128 µg/mL (≈ 397 µM) | > 128 µg/mL | > 128 µg/mL | > 128 µg/mL | > 128 µg/mL | –
